Laboratory results as given in ChEMBL document CHEMBL4513216, “Probing the Open Global Health Chemical Diversity Library for Multistage-Active Starting Points for Next-Generation Antimalarials” (ACS Infect Dis, 2020).

Assay: Toxicity liver stage against HepG2, at 10uM
Assay type: cell-based
Design: test concentration 10 uM, cell line HepG2-A16-CD81EGFP
Conditions: human, HepG2-A16-CD81EGFP cells; read-out: INHIBITION
Procedure, shortened: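 Uninfected HepG2-A16-CD81EGFP cells, 3 × 10^3 per well, 1536-well, plated on prespotted compound at 10 μM final, parasite-free screening media added to match infected plates; puromycin 10 μM positive, DMSO 0.5% negative; run in parallel with 48 h PbLuc assay at 37 °C, 5% CO2; viability by CellTiter-Glo luminescence, normalized to controls.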

CC(=O)N1CCN(c2cnccn2)CC(CO)C1 (stereo not given)
cytotoxicity at 10 µM: 3.03%

CCC1CCCCN1C(=O)Cn1cnc(C#N)n1 (stereo not given)
cytotoxicity at 10 µM: -22.1%

COc1ccc(Oc2cccc(C#N)n2)cc1CN1CCCC1
cytotoxicity at 10 µM: -1.86%

Cc1nc2n(n1)CC(NCC(=O)N(C)Cc1cccs1)CC2 (stereo not given)
cytotoxicity at 10 µM: -0.189%

CCn1cc(CN2CCCC(COc3ccccc3F)C2)cn1 (stereo not given)
cytotoxicity at 10 µM: -47.7%

CNC(=O)CC1CCN(C(=O)NCc2cn3c(C)cccc3n2)CC1
cytotoxicity at 10 µM: 3.88%

Cc1occc1CNC(=O)NCCN(C)C1CCCC1
cytotoxicity at 10 µM: -19.5%

COC(=O)c1ccc(Cl)c(CN(C)Cc2ncnn2C)c1
cytotoxicity at 10 µM: -7.81%

O=C1N(CC2CC2)CCCC1(O)CN1CCc2[nH]ncc2C1 (stereo not given)
cytotoxicity at 10 µM: -2.2%

Cc1ncc(-c2ccnc(NCCc3ccc(F)cc3)n2)c(=O)[nH]1
cytotoxicity at 10 µM: -7.3%

CN(Cc1ccco1)[C@@H]1CN(Cc2nccn2C)[C@@H]2CCCO[C@H]12
cytotoxicity at 10 µM: -67.9%

COCCN1CCC2(CC1)CN(CCn1cccn1)C(=O)CO2
cytotoxicity at 10 µM: 7.22%

CCc1nsc(NC2CCCn3nc(CC)nc32)n1 (stereo not given)
cytotoxicity at 10 µM: 16.2%

Cc1cc(C2CCCN2CCC(=O)N2CCc3sccc3C2)no1 (stereo not given)
cytotoxicity at 10 µM: -16.1%

O=C(Nc1ccc(CCN2CCOCC2)cc1)C1CC1
cytotoxicity at 10 µM: -10.9%

CCC(=O)Nc1ccc(F)c(S(=O)(=O)NC(C)(C)C)c1
cytotoxicity at 10 µM: -1.74%

CN(CCCc1cc(-c2ccc(F)cc2)n[nH]1)C(=O)CCn1cncn1
cytotoxicity at 10 µM: -137%

COc1ccc(C(C)NC(=O)NCCc2ccc(C)nc2)c(OC)c1 (stereo not given)
cytotoxicity at 10 µM: -1.74%

Cc1cc(NC(=O)C(C)N2CCN(c3nc(C)cs3)CC2)on1 (stereo not given)
cytotoxicity at 10 µM: -0.71%

C1CN(c2nc3c(c(NC4CC4)n2)CN(CC2CCOC2)CC3)CCO1 (stereo not given)
cytotoxicity at 10 µM: -2.22%

CC(=O)N1Cc2ccccc2OC2(CCN(C(=O)C3CCOC3)CC2)C1 (stereo not given)
cytotoxicity at 10 µM: 0.146%

COc1ccccc1NC(=O)c1cnc(C2CCN(C(C)=O)C2)nc1C (stereo not given)
cytotoxicity at 10 µM: 6.42%

Cc1nc(CN2CCC3(CC2)NC(=O)CC3c2ccncc2)cs1 (stereo not given)
cytotoxicity at 10 µM: 5.79%

CC(C)(O)c1cc(CC2(NCc3ccccc3Cl)COC2)no1
cytotoxicity at 10 µM: 2.63%

CCCN1CCCC1c1ccc(C(=O)N2CCOCC2)s1 (stereo not given)
cytotoxicity at 10 µM: -146%

CC(C)c1nc2n(n1)CC(NCc1ccncc1)CC2 (stereo not given)
cytotoxicity at 10 µM: -13.9%

COC(=O)c1ccc(C2SC(C)=Nc3c2c(=O)[nH]n3C2CCCC2)cc1 (stereo not given)
cytotoxicity at 10 µM: 6.84%

O=C(NCc1cccc(Cl)c1)C1=NOC2(CCNC2)C1 (stereo not given)
cytotoxicity at 10 µM: -0.0606%

CC(C)n1cnnc1CN(C)CC1CCOC1 (stereo not given)
cytotoxicity at 10 µM: 11.3%

CC(=O)N1N=C(c2cccs2)OC1C(=O)Nc1ccc(C)cc1 (stereo not given)
cytotoxicity at 10 µM: -4.14%

O=C1COc2cc(C(=O)NS(=O)(=O)c3ccc(F)c(F)c3)ccc2N1
cytotoxicity at 10 µM: -2.34%

O=C(c1cccs1)N1C[C@H]2CC[C@@]3(N=C(c4ccccc4)NC3=O)[C@H]2C1
cytotoxicity at 10 µM: -9.84%

Cc1ccc(OCC(=O)Nc2cc(C(=O)O)cc(S(C)(=O)=O)c2)cc1C
cytotoxicity at 10 µM: -4.95%

Cc1ccc(-n2ncc(C(=O)N3CCCC3c3cnn(C)c3)c2C)cc1 (stereo not given)
cytotoxicity at 10 µM: -7.79%

COc1ccc(NC(=O)CCC2CCCN(Cc3ncon3)C2)cc1Cl (stereo not given)
cytotoxicity at 10 µM: -6.12%

C[C@@H]1CN(C2CCOC2)C[C@]12CCN(c1cccnc1)C2=O (stereo not given in full)
cytotoxicity at 10 µM: 7.49%

c1ncn(CC2CCCN2Cc2csc(C3CCCCC3)n2)n1 (stereo not given)
cytotoxicity at 10 µM: 1.77%

O=C(CCn1cncn1)NC1CCS(=O)(=O)C1 (stereo not given)
cytotoxicity at 10 µM: -45.4%

CNc1nc(C)cc(NC2CCCN(C3Cc4ccccc4C3)C2)n1 (stereo not given)
cytotoxicity at 10 µM: 12.5%

Cc1ccc(N2CCC(C(=O)O)(n3ccc(C(C)C)n3)CC2)nn1
cytotoxicity at 10 µM: -3.64%

CNC(=O)C1(c2cnccn2)CCCN1C(=O)c1ccc(F)cc1 (stereo not given)
cytotoxicity at 10 µM: 0.918%

CNC(=O)CN1CCO[C@H]2CN(CC3CCOCC3)C[C@H]21
cytotoxicity at 10 µM: 12.5%

COCc1cccc(NC(C(N)=O)c2ccc(Br)cc2)c1 (stereo not given)
cytotoxicity at 10 µM: 2.94%

Cc1noc(C2(NC(=O)c3cccnc3O)CCCCC2)n1
cytotoxicity at 10 µM: -9.83%

CN1CCC(NC(=O)Nc2ccc(Cl)c(F)c2)C1=O (stereo not given)
cytotoxicity at 10 µM: -136%

CC(C(=O)N1CCN(c2ncccn2)CC1)n1cncn1 (stereo not given)
cytotoxicity at 10 µM: -1.24%

CNc1cc(C)nc(N2CCC3(CC2)[C@H](O)C[C@@H]3O)n1
cytotoxicity at 10 µM: -17.5%

Cc1cc(C(=O)N2CCN(c3ncc4c(n3)CCOC4)CC2)sc1C
cytotoxicity at 10 µM: 0.794%

CC(C)c1noc(-c2ccc(NCc3noc(C(C)C)n3)nc2)n1
cytotoxicity at 10 µM: -6.49%

CN1CCN(Cc2cnn(-c3ccc(F)cc3)c2)[C@H]2CS(=O)(=O)C[C@H]21
cytotoxicity at 10 µM: 12.8%

O=C(Nc1cccc(C(=O)OCC2CCCN2)c1)c1ccoc1 (stereo not given)
cytotoxicity at 10 µM: -3.06%

COCCN1C[C@H]2CCN(c3ncccn3)CC[C@H]2S1(=O)=O
cytotoxicity at 10 µM: -2.2%

O=C(Nc1nc(-c2ccccc2)ns1)N1CC[C@H](O)C1
cytotoxicity at 10 µM: 10.5%

CNC(=O)C(C)(C)NC(=O)c1cc(OCC2CCC2)cc(C(=O)OC)c1
cytotoxicity at 10 µM: -8.97%

Cc1[nH]nc(CCC(=O)N2C[C@@H]3CC[C@H]2CN(C(=O)N(C)C)C3)c1C
cytotoxicity at 10 µM: 3.8%

CCc1nnc(NC(=O)c2ccc(C3CCCN3CC(C)C)s2)s1 (stereo not given)
cytotoxicity at 10 µM: 2.14%

CN(C)[C@@H]1CCN(c2ncccn2)[C@H]1Cc1ccccc1
cytotoxicity at 10 µM: -9.29%

COCc1cccc(CNCc2c(C(C)C)nn(C)c2N(C)C)c1
cytotoxicity at 10 µM: -7.16%

COCc1nc2nc(O)c3c(n2n1)NC(=O)CC3c1ccc(SC)cc1 (stereo not given)
cytotoxicity at 10 µM: 1.22%

NC1CCCc2nc(-c3ccccc3)ncc21 (stereo not given)
cytotoxicity at 10 µM: 4.93%

CC(NC(=O)OC(C)(C)C)c1nnc(S(=O)(=O)Cc2ccccc2Cl)o1 (stereo not given)
cytotoxicity at 10 µM: 0.935%

c1cnn(CC2CCCN2Cc2nc(C3CC3)no2)c1 (stereo not given)
cytotoxicity at 10 µM: 1.61%

O=C(NCCCn1cccn1)C1CCC(=O)N(CC2CCCCC2)C1 (stereo not given)
cytotoxicity at 10 µM: -0.312%

COCCN1CC[C@@H]2O[C@@H](COCC(=O)N3CCCC3)CC[C@@H]21
cytotoxicity at 10 µM: -18.1%

Cc1ccccc1OCCN1CCn2c(C)nnc2C1
cytotoxicity at 10 µM: -2.78%

NCC1Cc2cc(Oc3cc(F)c(CN4CCCC4)c(F)c3)ccc2O1 (stereo not given)
cytotoxicity at 10 µM: -8.97%

CO[C@@H]1CCN(c2ncccn2)[C@H]1Cc1ccccc1
cytotoxicity at 10 µM: -0.651%

COCCCNC(=O)CN(C)C(=O)c1cc(C)ccc1N(C)C(C)C
cytotoxicity at 10 µM: -4.84%

COCCN(Cc1ccc(F)cc1Cl)C(=O)c1ccncc1
cytotoxicity at 10 µM: -5.69%

Cn1cc(C[C@H]2[C@H](O)CCN2Cc2ccc(F)cc2)cn1
cytotoxicity at 10 µM: -75.9%

Cc1nc(Nc2nncs2)cc(C2CNC2)n1
cytotoxicity at 10 µM: 5.88%

c1cnc(N2C[C@H]3CN(CC4CCOC4)C[C@H]3C2)nc1 (stereo not given in full)
cytotoxicity at 10 µM: -5.09%

CC(=O)N1CCN(C(=O)c2cnn(-c3ccccc3Cl)c2)CC1
cytotoxicity at 10 µM: -8.72%

CCc1c(O)nc(SCC(=O)N(CC)CC)n(C(C)CC)c1=O (stereo not given)
cytotoxicity at 10 µM: -6.65%

CN1CCCC1c1ccc(N2CCOCC2)cn1 (stereo not given)
cytotoxicity at 10 µM: -2.21%

CCn1nc(C)c(CCNC(=O)C2CCCN(C(=O)N(C)C)C2)c1C (stereo not given)
cytotoxicity at 10 µM: 0.874%

CCCc1n[nH]c(C2CN(C(=O)c3ccnc(C4CC4)n3)CCO2)n1 (stereo not given)
cytotoxicity at 10 µM: -7.49%

O=C(c1ccncc1)N1CCC2(CCCN(c3ncc(F)cn3)C2)C1 (stereo not given)
cytotoxicity at 10 µM: -105%

CCOc1ccc(NC(=O)c2cccc(OC)c2OC)cc1
cytotoxicity at 10 µM: 1.64%

Cc1nc(CN2C(=O)C[C@H]3[C@H]2CCN3C2CCOCC2)cs1
cytotoxicity at 10 µM: -7.87%

COc1ccc(-n2cc(CCO)cn2)cc1C(N)=O
cytotoxicity at 10 µM: 5.97%

CN1C(=O)CC[C@@H]2[C@H]1CCN2S(=O)(=O)Cc1ccccc1
cytotoxicity at 10 µM: -5.73%

COc1cc(NC(=O)N(C)CC2CC2)ncn1
cytotoxicity at 10 µM: 7.09%

CSCC(C)(O)CNC(=O)c1cc(Br)ccc1Cl (stereo not given)
cytotoxicity at 10 µM: -25.1%

COc1ccccc1N1CCN(C(=O)CCn2ccc(C)n2)CC1(C)C
cytotoxicity at 10 µM: -8.64%

O=C(CN1CCCC1Cn1cncn1)NCCOc1ccccc1 (stereo not given)
cytotoxicity at 10 µM: -7.52%

NC(=O)COc1cccc(C(=O)Nc2cnc3n2CCCC3)c1
cytotoxicity at 10 µM: 18.2%

CN(C)S(=O)(=O)N1CC[C@]2(C[C@H](OCc3ccccn3)CO2)C1
cytotoxicity at 10 µM: 11.6%

COc1cc(C)ccc1S(=O)(=O)N1CC[C@](C)(O)[C@H](C)C1
cytotoxicity at 10 µM: 7.52%

CCN(Cc1ccc2c(c1)OCCO2)C(=O)Cn1cccnc1=O
cytotoxicity at 10 µM: -5.1%

O=C(c1ccncc1)N1C[C@H]2CC[C@@H](C1)N(S(=O)(=O)c1cccnc1)C2
cytotoxicity at 10 µM: -3.51%

CCOc1cccc(CCNC(=O)Cc2ccccc2O)n1
cytotoxicity at 10 µM: -2.55%

CN(C)S(=O)(=O)N1C[C@@H]2CN(Cc3ccoc3)CCO[C@@H]2C1
cytotoxicity at 10 µM: 12.2%

CC(C)(C)n1ncc(NCC(O)c2ccccc2)c(Cl)c1=O (stereo not given)
cytotoxicity at 10 µM: 46.6%

CCC(NC(=O)C1CCN(C(C)C)CC1)c1cn2cccnc2n1 (stereo not given)
cytotoxicity at 10 µM: -6.21%

c1cncc(N2CCCC3(CCN(CCN4CCCC4)CC3)C2)c1
cytotoxicity at 10 µM: -2.95%

COc1ccc(S(=O)(=O)NCc2cccnc2N(C)C)cc1F
cytotoxicity at 10 µM: 5.8%

Cc1nc(CCNc2nc(N(C)C)nc3c2CCCC3)cc(=O)[nH]1
cytotoxicity at 10 µM: 6.86%

CSCc1cccc(C(=O)N2CCN(CC(C)O)CC2)c1 (stereo not given)
cytotoxicity at 10 µM: -5.31%

Cc1cnn(CC2CCCN2CC(=O)Nc2cc(C)nn2C)c1 (stereo not given)
cytotoxicity at 10 µM: -20.1%

COCc1nc(CNc2cc(C)nc(N3CCCCC3)n2)no1
cytotoxicity at 10 µM: 9.84%

CN(Cc1ccco1)C(=O)[C@@]12CNC[C@@H]1CN(C1CCCC1)C2
cytotoxicity at 10 µM: 3.75%

CC1(c2ncc(CN3CCOCC3)cn2)CCCCO1 (stereo not given)
cytotoxicity at 10 µM: 6.08%

COc1cccc(CC(=O)N2CCCC(c3nncn3C)C2)c1 (stereo not given)
cytotoxicity at 10 µM: -20.2%

Cc1nc(CNC(=O)CC2C(=O)NCCN2Cc2ccccc2C)n[nH]1 (stereo not given)
cytotoxicity at 10 µM: -7.21%

CSCc1noc(CNC(=O)C2CCN(C(=O)C3CC3)CC2)n1
cytotoxicity at 10 µM: 11.5%

Fc1ccccc1Sc1ccccc1CNC1=NCCN1
cytotoxicity at 10 µM: 12.5%

CN(C)CCN1CCO[C@@H]2CN(C(=O)c3cccs3)CC[C@@H]2C1
cytotoxicity at 10 µM: 1.34%

CCCN(Cc1cccc(OCCO)c1)Cc1ccccc1OC
cytotoxicity at 10 µM: 5.15%

CCNC(=O)c1cnc(Sc2nccn2C)c(Cl)c1
cytotoxicity at 10 µM: -49.2%
